Results gathered from unrelated publications.
Target: Aurora kinase B (AURKB, Homo sapiens, UniProt Q96GD4)

SMILES	assay	conditions	measurement	result
Cc1nn(CC(F)(F)F)cc1Nc1ncc(C2CC2)c(NCCCNC(=O)C2CCC2)n1	enzyme activity, inhibitor, radiometric	1 µM	remaining activity	102%
CO[C@@H](C)c1c(Nc2ccc([C@@H](N(C)C(=O)C3CCS(=O)(=O)CC3)C(F)(F)F)cc2)cnc2cc(Cl)nn12	cell-free assay, competition with immobilised ligand	1 µM	remaining binding	74%
C#Cc1cccc(Nc2ncnc3cc(OCCOC)c(OCCOC)cc23)c1	enzyme activity, inhibitor	0.5 µM	activity vs control	74.7%
Cc1cc(Nc2cc3ncccc3c(N[C@@H]3C[C@H]4CC[C@@H](C3)N4CCC#N)n2)n[nH]1	enzyme activity, inhibitor	1 µM	inhibition	80%
CN(C)C1CCN(CC#Cc2nn(C3CCCC3)c3nc(NCc4ccccc4)ncc23)C1 (stereo not drawn)	enzyme activity, inhibitor, FRET	0.1 µM	inhibition	8%
COc1cc2c(Nc3ccc(Br)cc3F)ncnc2cc1OCC1CCN(C)CC1	cell-free assay	0.5 µM	remaining signal	95.5%
CC(=O)c1c(NS(C)(=O)=O)c2cc(-c3ccc(Cl)cc3)c(-c3ccc(Cl)cc3Cl)nc2n(C)c1=O	cell-free assay, competition with immobilised ligand	1 µM	remaining binding	100%
NS(=O)(=O)c1ccc(CNc2ccnc(Nc3cccc(CN4CCOCC4)c3)n2)cc1	enzyme activity, inhibitor, radiometric	1 µM	remaining activity	48%
Cc1nc(N2CC[C@@H](O)C2)ncc1-c1cc(C(F)(F)F)cc2[nH]ncc12	cell-free assay, competition with immobilised ligand	1 µM	remaining binding	100%
Cc1cc(NC(=O)c2cccc3cc(-c4cccc5[nH]nc(N)c45)ccc23)ccc1F	enzyme activity, inhibitor	0.1 µM	activity vs control	12%
O=C(NCCCNc1nc(Nc2cccc(NC(=O)N3CCCC3)c2)ncc1C1CC1)C1CCC1	enzyme activity, inhibitor, radiometric	1 µM	remaining activity	11%
c1ccc(N2CCN(Cc3nc4ccccc4[nH]3)CC2)nc1	cell-free assay, competition with immobilised ligand	1 µM	remaining binding	18%
CN1CC(Oc2cnc(C#N)cc2-c2ccn3nc(NC(=O)C4CC4)cc3c2)C1	enzyme activity, inhibitor	1 µM	inhibition	1%
Cc1ccc(NC(=O)c2ccc(C)c(C(F)(F)F)c2)cc1C#Cc1nn(C2CCC(O)CC2)c2ncnc(N)c12 (stereo not drawn)	cell-free assay, inhibitor	10 µM	remaining signal	475%
Cc1nn(CC(F)(F)F)cc1Nc1ncc(C2CC2)c(NCCc2c[nH]cn2)n1	enzyme activity, inhibitor, radiometric	1 µM	remaining activity	82%
O=C(CSc1nc2nccnc2c(=O)n1CCc1ccccc1)Nc1nccs1	enzyme activity, inhibitor	10 µM	inhibition	6%
COc1cc2nccc(Oc3ccc(NC(=O)c4c5n(n(-c6ccc(F)cc6)c4=O)CCCC5)cc3)c2cc1OC	enzyme activity, inhibitor	0.1 µM	inhibition	60%
CN(C(=O)c1ccccc1)c1cc(N(C)c2ccc3c(c2)CCc2ccc(C(=O)NCCN4CCOCC4)cc2C3=O)ccc1F	cell-free assay, competition with immobilised ligand	1 µM	remaining binding	100%
Cc1ccc(C(=O)NCc2ccsc2)cc1C#Cc1cn(C(C)C)c2ncnc(N)c12	enzyme activity, inhibitor	1 µM	activity vs control	40%
COc1cccc(CNC(=O)c2nc3scc(COCc4ccc(C(=O)O)cc4)c3c(=O)[nH]2)c1	cell-free assay, competition with immobilised ligand	1 µM	remaining binding	71.3%
CCN(CC)CCNC(=O)c1c(C)[nH]c(/C=C2\C(=O)Nc3ccc(F)cc32)c1C	cell-free assay	0.5 µM	remaining signal	48.7%
